Measurements published in ChEMBL document CHEMBL4251564, “Development of noviomimetics that modulate molecular chaperones and manifest neuroprotective effects” (Eur J Med Chem, 2018).
Activity calls are given as the source filed them. The calls are words filed in the database; no cut-off is given here.

How the values were obtained:
Assay type in all cases: cell-based
Rattus norvegicus [1] = species: Rattus norvegicus; assay: Inhibition of HSP90 in rat 50B11 cells transfected with human HSPA1A promoter assessed as induction of human Hsp70 expression at 10 to 1000 nM incubated for 16 hrs by luciferase reporter gene assay
Rattus norvegicus [2] = species: Rattus norvegicus; assay: Inhibition of HSP90 in rat 50B11 cells assessed as increase in Hsp70 protein expression at 1 uM after 24 hrs by immunoblot assay
In short: (§1)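 Nontransfected 50B11 cells exposed 24 h to compound, with DMSO as negative control. Hsp70 detected by immunoblot; densitometry reports fold induction over DMSO. Mean ±SEM, n >2.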

Rattus norvegicus [3] = species: Rattus norvegicus; assay: Inhibition of HSP90 in rat 50B11 cells assessed as improvement in mitochondrial bioenergetics by measuring suppression of H2O2-induced reduction in oxygen consumption rate at 1 uM after 24 hrs by XF96 extracellular flux analyzer based method
In short: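 50B11 cells seeded in high-glucose DMEM with 10% FBS; after 12 h switched to high-glucose DMEM with 1% FBS plus 1.0 μM compound or DMSO for 24 h, then stressed with 0.5 mM H2O2 for 2 h. Intact-cell OCR and ECAR read on XF96 extracellular flux analyzer; maximal respiratory capacity from FCCP response; significance versus H2O2 alone, p<0.05.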

Rattus norvegicus [4] = species: Rattus norvegicus; assay: Inhibition of HSP90 in rat 50B11 cells assessed as increase in Hsp70 protein expression at 0.03 to 3 uM after 24 hrs by immunoblot assay; in short: as §1
Rattus norvegicus [5] = species: Rattus norvegicus; assay: Inhibition of HSP90 in rat 50B11 cells assessed as decrease in c-jun protein expression at 1 uM incubated for 24 hrs followed by 10% FBS exposure for 2 hrs by Western blot analysis
In short: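 50B11 cells held in serum-free medium 24 h to arrest cycle and lower c-Jun, then given vehicle or 1.0 μM compound for 24 h; c-Jun induced by 10% FBS medium for 2 h. Lysates immunoblotted for c-Jun with actin control; densitometry gives fold change normalized to serum-free-then-serum control. Mean ±SEM, n >2.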

**Q.** Which inhibition (Rattus norvegicus [1]) does the source give for `CC(=O)NCCc1ccc(OC2CCC(OCc3ccc(C)cc3)CC2)cc1-c1cccc(F)c1` (configuration not stated) here?
**A.** Active

**Q.** For `CC(=O)NCCc1ccc(OC2C=CC(OCc3ccc(Cl)cc3)CC2)cc1-c1cccc(F)c1` (configuration not stated), which inhibition (Rattus norvegicus [2]) is on record?
**A.** Active

**Q.** And the inhibition (Rattus norvegicus [1])?
**A.** Active

**Q.** How did the inhibition (Rattus norvegicus [2]) turn out when `CC(=O)NCCc1ccc(OC2CCC(OCc3ccc(C(F)(F)F)cc3)CC2)cc1-c1cccc(F)c1` (configuration not stated) was run?
**A.** inactive

**Q.** What about the inhibition (Rattus norvegicus [1]) of the same compound?
**A.** Active

**Q.** For `COc1ccccc1COc1ccc2cc(NC(C)=O)c(=O)oc2c1C`, which inhibition (Rattus norvegicus [1]) is on record?
**A.** inactive

**Q.** `CC(=O)NCCc1ccc(OC2CCC(OCc3ccc4ccccc4c3)CC2)cc1-c1cccc(F)c1` (configuration not stated) was tested. Which inhibition (Rattus norvegicus [1]) did it give?
**A.** Active

**Q.** `COc1cc(Cl)ccc1COC1CCC(Oc2ccc(CCNC(C)=O)c(-c3cccc(F)c3)c2)CC1` (configuration not stated) was tested. Which inhibition (Rattus norvegicus [2]) did it give?
**A.** inactive

**Q.** And the inhibition (Rattus norvegicus [1])?
**A.** Active

**Q.** `CO[C@@H]1[C@@H](O)[C@@H](O)[C@H](Oc2ccc(CCNC(C)=O)c(-c3cccc(F)c3)c2)OC1(C)C` was tested. Which inhibition (Rattus norvegicus [3]) did it give?
**A.** Active

**Q.** What about the inhibition (Rattus norvegicus [4]) of the same compound?
**A.** Active

**Q.** Which inhibition (Rattus norvegicus [2]) does the source give for `CC(=O)NCCc1ccc(OC2CCC(OCc3c(Cl)cccc3Cl)CC2)cc1-c1cccc(F)c1` (configuration not stated) here?
**A.** inactive

**Q.** What about the inhibition (Rattus norvegicus [1]) of the same compound?
**A.** Active

**Q.** For `CO[C@@H]1[C@@H](O)[C@@H](O)[C@H](Oc2cc(-c3cccc(F)c3)c(CCNC(C)=O)cc2C)OC1(C)C`, which inhibition (Rattus norvegicus [4]) is on record?
**A.** Active

**Q.** With `COc1cccc(COC2CCC(Oc3ccc(CCNC(C)=O)c(-c4cccc(F)c4)c3)CC2)c1` (configuration not stated) as the compound, how does the inhibition (Rattus norvegicus [1]) read?
**A.** Active

**Q.** How did the inhibition (Rattus norvegicus [5]) turn out when `COc1cc(O[C@@H]2OC(C)(C)[C@H](OC)[C@@H](O)[C@H]2O)cc(-c2cccc(F)c2)c1CCNC(C)=O` was run?
**A.** Active

**Q.** How did the inhibition (Rattus norvegicus [4]) turn out when `COc1ccccc1COC1CCC(Oc2cc(O)c(CCNC(C)=O)c(-c3cccc(F)c3)c2)CC1` (configuration not stated) was run?
**A.** Active

**Q.** And the inhibition (Rattus norvegicus [5])?
**A.** Active

**Q.** How did the inhibition (Rattus norvegicus [4]) turn out when `COc1cc(OC2CCC(OCc3ccccc3C)CC2)cc(-c2cccc(F)c2)c1CCNC(C)=O` (configuration not stated) was run?
**A.** Active

**Q.** For `CC(=O)NCCc1ccc(OC2CCC(OCc3ccc(C(C)(C)C)cc3)CC2)cc1-c1cccc(F)c1` (configuration not stated), which inhibition (Rattus norvegicus [1]) is on record?
**A.** Active

**Q.** `CC(=O)Nc1cc2ccc(OCc3ccccc3)c(C)c2oc1=O` was tested. Which inhibition (Rattus norvegicus [1]) did it give?
**A.** inactive

**Q.** For `CC(=O)NCCc1ccc(OC2CCC(OCc3ccccc3)CC2)cc1-c1cccc(F)c1` (configuration not stated), which inhibition (Rattus norvegicus [3]) is on record?
**A.** Active

**Q.** What about the inhibition (Rattus norvegicus [1]) of the same compound?
**A.** Active

**Q.** `CC(=O)NCCc1c(O)cc(OC2CCC(OCc3ccc(Br)cc3)CC2)cc1-c1cccc(F)c1` (configuration not stated) was tested. Which inhibition (Rattus norvegicus [4]) did it give?
**A.** Active

**Q.** Which inhibition (Rattus norvegicus [5]) does the source give for `CO[C@@H]1[C@@H](O)[C@@H](O)[C@H](Oc2cc(O)c(CCNC(C)=O)c(-c3cccc(F)c3)c2)OC1(C)C` here?
**A.** Active

**Q.** With `COc1cc(C)ccc1COC1CCC(Oc2ccc(CCNC(C)=O)c(-c3cccc(F)c3)c2)CC1` (configuration not stated) as the compound, how does the inhibition (Rattus norvegicus [1]) read?
**A.** Active

**Q.** For `CC(=O)NCCc1c(O)cc(OC2CCC(OCc3ccccc3C)CC2)cc1-c1cccc(F)c1` (configuration not stated), which inhibition (Rattus norvegicus [4]) is on record?
**A.** Active

**Q.** Which inhibition (Rattus norvegicus [4]) does the source give for `CC(=O)NCCc1cc(C)c(OC2CCC(OCc3ccc(Br)cc3)CC2)cc1-c1cccc(F)c1` (configuration not stated) here?
**A.** inactive

**Q.** What does the source list for `CC(=O)NCCc1c(O)cc(OC2CCC(OCc3ccccc3)CC2)cc1-c1cccc(F)c1` (configuration not stated)?
**A.** inhibition (Rattus norvegicus [4]): Active; inhibition (Rattus norvegicus [5]): Active

**Q.** `CC(=O)NCCc1ccc(OC2CCC(OCc3ccccc3Cl)CC2)cc1-c1cccc(F)c1` (configuration not stated) was tested. Which inhibition (Rattus norvegicus [2]) did it give?
**A.** Active

**Q.** What about the inhibition (Rattus norvegicus [1]) of the same compound?
**A.** Active

**Q.** For `CC(=O)NCCc1ccc(OC2CCC(OCc3ccc(Br)cc3)CC2)c(O)c1-c1cccc(F)c1` (configuration not stated), which inhibition (Rattus norvegicus [4]) is on record?
**A.** Active

**Q.** What about the inhibition (Rattus norvegicus [5]) of the same compound?
**A.** Active

**Q.** How did the inhibition (Rattus norvegicus [1]) turn out when `CC(=O)Nc1cc2ccc(OCc3ccc(Cl)cc3)c(C)c2oc1=O` was run?
**A.** inactive

**Q.** `CC(=O)NCCc1cc(C)c(OC2CCC(OCc3ccccc3)CC2)cc1-c1cccc(F)c1` (configuration not stated) was tested. Which inhibition (Rattus norvegicus [4]) did it give?
**A.** inactive

**Q.** How did the inhibition (Rattus norvegicus [4]) turn out when `CC(=O)NCCc1ccc(OC2CCC(OCc3ccccc3)CC2)c(O)c1-c1cccc(F)c1` (configuration not stated) was run?
**A.** Active

**Q.** `CC(=O)NCCc1ccc(OC2CCC(OCc3ccc(Cl)cc3Br)CC2)cc1-c1cccc(F)c1` (configuration not stated) was tested. Which inhibition (Rattus norvegicus [1]) did it give?
**A.** Active

**Q.** Which inhibition (Rattus norvegicus [1]) does the source give for `COc1ccc(COC2CCC(Oc3ccc(CCNC(C)=O)c(-c4cccc(F)c4)c3)CC2)cc1` (configuration not stated) here?
**A.** Active

**Q.** For `CC(=O)NCCc1ccc(OC2CCC(OCc3ccccc3C)CC2)c(O)c1-c1cccc(F)c1` (configuration not stated), which inhibition (Rattus norvegicus [4]) is on record?
**A.** Active

**Q.** How did the inhibition (Rattus norvegicus [1]) turn out when `CC(=O)NCCc1ccc(O)cc1-c1cccc(F)c1` was run?
**A.** inactive

**Q.** For `COc1ccccc1COC1CCC(Oc2cc(-c3cccc(F)c3)c(CCNC(C)=O)cc2C)CC1` (configuration not stated), which inhibition (Rattus norvegicus [4]) is on record?
**A.** inactive

**Q.** For `CC(=O)NCCc1ccc(OC2CCC(OCc3ccccc3C)CC2)cc1-c1cccc(F)c1` (configuration not stated), which inhibition (Rattus norvegicus [1]) is on record?
**A.** Active

**Q.** For `CC(=O)NCCc1cc(C)c(OC2CCC(OCc3ccccc3C)CC2)cc1-c1cccc(F)c1` (configuration not stated), which inhibition (Rattus norvegicus [4]) is on record?
**A.** inactive

**Q.** How did the inhibition (Rattus norvegicus [2]) turn out when `CC(=O)NCCc1ccc(OC2CCC(OCc3ccc(Cl)cc3)CC2)cc1-c1cccc(F)c1` (configuration not stated) was run?
**A.** inactive

**Q.** What about the inhibition (Rattus norvegicus [1]) of the same compound?
**A.** Active

**Q.** For `CC(=O)NCCc1ccc(OC2CCC(OCc3ccc(F)cc3)CC2)cc1-c1cccc(F)c1` (configuration not stated), which inhibition (Rattus norvegicus [1]) is on record?
**A.** Active

**Q.** With `CC(=O)NCCc1ccc(OC2CCC(OCc3ccc(Cl)cc3)CC2)c(O)c1-c1cccc(F)c1` (configuration not stated) as the compound, how does the inhibition (Rattus norvegicus [4]) read?
**A.** Active

**Q.** How did the inhibition (Rattus norvegicus [1]) turn out when `CC(=O)Nc1cc2ccc(OCc3ccccc3Br)c(C)c2oc1=O` was run?
**A.** inactive

**Q.** `COc1cc(OC2CCC(OCc3ccc(Cl)cc3)CC2)cc(-c2cccc(F)c2)c1CCNC(C)=O` (configuration not stated) was tested. Which inhibition (Rattus norvegicus [3]) did it give?
**A.** Active

**Q.** What about the inhibition (Rattus norvegicus [4]) of the same compound?
**A.** Active

**Q.** What about the inhibition (Rattus norvegicus [5]) of the same compound?
**A.** Active

**Q.** For `CC(=O)NCCc1ccc(OC2CCC(OCc3ccccc3F)CC2)cc1-c1cccc(F)c1` (configuration not stated), which inhibition (Rattus norvegicus [1]) is on record?
**A.** Active

**Q.** Which inhibition (Rattus norvegicus [4]) does the source give for `COc1cc(OC2CCC(OCc3ccccc3)CC2)cc(-c2cccc(F)c2)c1CCNC(C)=O` (configuration not stated) here?
**A.** Active

**Q.** With `CC(=O)NCCc1ccc(OC2CCC(OCc3ccccc3Br)CC2)cc1-c1cccc(F)c1` (configuration not stated) as the compound, how does the inhibition (Rattus norvegicus [2]) read?
**A.** Active

**Q.** And the inhibition (Rattus norvegicus [1])?
**A.** Active

**Q.** With `COc1ccccc1COC1CCC(Oc2ccc(CCNC(C)=O)c(-c3cccc(F)c3)c2)CC1` (configuration not stated) as the compound, how does the inhibition (Rattus norvegicus [2]) read?
**A.** Active

**Q.** How did the inhibition (Rattus norvegicus [4]) turn out when `CC(=O)NCCc1c(O)cc(OC2CCC(OCc3ccc(Cl)cc3)CC2)cc1-c1cccc(F)c1` (configuration not stated) was run?
**A.** Active

**Q.** With `CC(=O)NCCc1ccc(OC2CCC(OCc3cccc(Cl)c3)CC2)cc1-c1cccc(F)c1` (configuration not stated) as the compound, how does the inhibition (Rattus norvegicus [1]) read?
**A.** Active

**Q.** `COc1ccccc1COC1CCC(Oc2ccc(CCNC(C)=O)c(-c3cccc(F)c3)c2O)CC1` (configuration not stated) was tested. Which inhibition (Rattus norvegicus [4]) did it give?
**A.** Active

**Q.** Which results are given for `CC(=O)NCCc1ccc(OC2CCC(OCc3ccc(Cl)cc3)[C@@H](O)[C@H]2O)cc1-c1cccc(F)c1` (some centres not stated)?
**A.** inhibition (Rattus norvegicus [2]): Active; inhibition (Rattus norvegicus [1]): Active

**Q.** Which inhibition (Rattus norvegicus [1]) does the source give for `CC(=O)Nc1cc2ccc(O)c(C)c2oc1=O` here?
**A.** inactive

**Q.** For `COc1cc(OC2CCC(OCc3ccc(Br)cc3)CC2)cc(-c2cccc(F)c2)c1CCNC(C)=O` (configuration not stated), which inhibition (Rattus norvegicus [4]) is on record?
**A.** Active

**Q.** And the inhibition (Rattus norvegicus [5])?
**A.** Active

**Q.** Which inhibition (Rattus norvegicus [4]) does the source give for `COc1ccccc1COC1CCC(Oc2cc(OC)c(CCNC(C)=O)c(-c3cccc(F)c3)c2)CC1` (configuration not stated) here?
**A.** Active

**Q.** For `CC(=O)NCCc1ccc(OC2CCC(OCc3ccc(Br)cc3)CC2)cc1-c1cccc(F)c1` (configuration not stated), which inhibition (Rattus norvegicus [1]) is on record?
**A.** Active
